Measured values gathered from unrelated publications.
Lines come from different studies, so protocols differ.
Target: Serine/threonine-protein kinase 17A (STK17A, Homo sapiens, UniProt Q9UEE5)
Sequence (Q9UEE5 1-414, as in one of the studies): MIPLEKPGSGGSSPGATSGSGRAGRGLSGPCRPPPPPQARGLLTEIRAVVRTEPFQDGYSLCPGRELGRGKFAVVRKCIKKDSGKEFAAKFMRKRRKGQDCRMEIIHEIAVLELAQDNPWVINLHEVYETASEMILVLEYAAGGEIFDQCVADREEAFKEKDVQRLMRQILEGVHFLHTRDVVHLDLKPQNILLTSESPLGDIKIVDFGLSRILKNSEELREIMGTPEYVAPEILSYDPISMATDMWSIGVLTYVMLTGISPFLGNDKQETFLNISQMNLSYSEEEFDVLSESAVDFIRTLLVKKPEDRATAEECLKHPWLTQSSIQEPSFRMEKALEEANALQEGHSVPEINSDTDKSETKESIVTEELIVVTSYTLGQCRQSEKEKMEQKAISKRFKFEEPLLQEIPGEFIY

Nc1ncc2c(n1)-c1c([nH]c3ccc(C#CC4CC4)cc13)CCCC2
remaining binding (binding, competition with immobilised ligand; 1 µM): 98%

C[C@@]1(Cc2ccc(C#N)cc2)C(=O)N(c2cc(Cl)cc(Cl)c2)c2ncc(C(=O)NC3(c4nc(C5CCC5)no4)CC3)n21
remaining binding (cell-free assay, competition with immobilised ligand; 1 µM): 91%

Cc1cnn2ncc(-c3ccnc(N(C)C)n3)c2c1
remaining binding (binding; 1 µM): 86%

COc1ccc2c(O[C@@H]3C[C@H]4C(=O)N[C@]5(C(=O)O)CC5/C=C\CCCCC[C@H](NC(=O)OC5CCCC5)C(=O)N4C3)cc(-c3csc(NC(=O)C(C)C)n3)nc2c1C (stereo partly shown)
remaining binding (cell-free assay, competition with immobilised ligand; 1 µM): 99%

CCN1CCN(Cc2ccc(C(=O)Nc3ccc(C)c(Oc4ccc5c(c4)CC(=O)N5)c3)cc2C(F)(F)F)CC1
remaining binding (binding, competition with immobilised ligand; 1 µM): 100%

O=C(Nc1cccnn1)N1CCC(=Cc2cccc(Oc3ccc(C(F)(F)F)cn3)c2)CC1
remaining binding (cell-free assay, competition with immobilised ligand; 1 µM): 79%

O=C(c1ccc(Nc2ncc(Cl)c(-c3cc4ccccc4s3)n2)cc1)N1CCC(N2CCCC2)CC1
remaining binding (binding, competition with immobilised ligand; 1 µM): 0%

COc1cnc(Nc2cccc(S(N)(=O)=O)c2)nc1N1CCN(c2ccccc2)C(=O)C1
remaining binding (binding, competition with immobilised ligand; 1 µM): 98%

C[C@H]1CCN(c2nccc(-c3cnn4ncccc34)n2)C1
remaining binding (binding; 1 µM): 13%

Cc1cnc(Nc2ccc(C(=O)N3CCC(N4CCCC4)CC3)cc2)nc1-c1cc2ccccc2s1
remaining binding (binding, competition with immobilised ligand; 1 µM): 0.1%

COc1ccnn2ncc(-c3ccnc(N(C)C)n3)c12
remaining binding (binding; 1 µM): 96%

O=C(NCC1CCOCC1)c1n[nH]cc1NC(=O)c1c(F)cccc1F
remaining binding (binding, competition with immobilised ligand; 1 µM): 94%

CNC(=O)[C@@H]1CC[C@@H](n2c(-c3ccc4cnccc4c3)nc3ccc(C(=O)NCc4cccc(C(N)=O)c4)cc32)C1
remaining binding (binding, competition with immobilised ligand; 1 µM): 100%

Cn1nc(C(=O)NCc2ccc(C(=O)O)cc2)cc1-c1ccc2[nH]ccc2c1
remaining binding (cell-free assay, competition with immobilised ligand; 0.1 µM): 92%

c1cnn2ncc(-c3ccnc(N4CCC45COC5)n3)c2c1
remaining binding (binding; 1 µM): 100%

Cc1c(C(=O)O)cc(-c2ccc(C3CCNCC3)cc2)c2ccc(-c3ccc(C(F)(F)F)cc3)cc12
remaining binding (cell-free assay, competition with immobilised ligand; 1 µM): 99%

CN(c1nccc(-c2cnn3ncccc23)n1)C1CC1
remaining binding (binding; 1 µM): 100%

CC1=C(C#N)[C@@H](c2ccc3[nH]nc(C)c3c2)C(C#N)=C(c2ccc(Cl)cc2)N1
remaining binding (cell-free assay, competition with immobilised ligand; 1 µM): 100%

N[C@H]1CCN(c2nccc(-c3cnn4ncccc34)n2)C1
remaining binding (binding; 1 µM): 100%

O=C(c1ccc(Nc2ncc(Cl)c(-c3ccc(Cl)s3)n2)cc1)N1CCC(N2CCCC2)CC1
remaining binding (binding, competition with immobilised ligand; 1 µM): 0.8%

CN(CCCC(F)(F)F)c1nccc(-c2cnn3ncccc23)n1
remaining binding (binding; 1 µM): 100%

FC(F)(F)Oc1cccc(-c2cnc3ccc(-c4ccncc4)nn23)c1
remaining binding (cell-free assay, competition with immobilised ligand; 5 µM): 12%
